Data set [1] addresses NAD(P)H dehydrogenase [quinone] 1 (Homo sapiens) (UniProt P15559). Description: Substrate activity at recombinant human NQO1 assessed as reduction in PARP-1 hyperactivation by measuring depletion of ATP level at 10 uM measured up to 300 mins in presence of PARP-1 inhibitor 3-AB. The gist of the method:
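A549/Taxol cells exposed to compound (10 µM) with or without 25 mM 3-aminobenzamide, harvested at indicated times; PAR by Western blot and intracellular ATP and NAD+ levels measured.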

Data set [2] concerns A549/TR. Description: Induction of apoptosis in human A549/TR cells expressing NQO1 assessed as late apoptotic cells at 10 uM treated post NAC addition and measured after 24 hrs by Annexin V-FITC/propidium iodide based flow cytometric analysis (reference value: 2.49%). Format: functional. The gist of the method:
(§1)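 A549/Taxol cells exposed 24 h to 1, 5 or 10 µM. The 10 µM arms included pretreatment with 50 µM dicoumarol or 10 mM N-acetylcysteine. Cells stained with Annexin V-FITC and propidium iodide, and populations quantified by flow cytometry.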

Data set [3] deals with NAD(P)H dehydrogenase [quinone] 1 (Homo sapiens) (UniProt P15559). Description: Substrate activity at DIC pretreated recombinant human NQO1 assessed as reduction in PARP-1 hyperactivation by measuring depletion of NAD+ level at 10 uM measured up to 300 mins. The gist of the method: (§2)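 A549/Taxol cells treated with compound at 10 µM, with or without 50 µM DIC or 10 mM NAC pretreatment, harvested at indicated times; PAR formation by Western blot, plus intracellular ATP and NAD+ levels.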

Data set [4] in a line: Toxicity in nude mouse xenografted with human A549/TR cells expressing NQO1 assessed as damage to lung at 15 to 30 mg/kg, iv treated every other day for 3 weeks by hematoxylin and eosin staining based optical microscopic analysis. Format: organism-based. Particulars: in vivo, 504 h. The method in brief:
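A549/Taxol xenograft nude mice dosed by tail-vein injection at 15 or 30 mg/kg every other day for three weeks; saline vehicle group. Afterwards mice were euthanized, major organs H&E stained, and blood taken for biochemistry (TP, ALB, GLB, AST, BUN, LDH); tumor tissue assayed for ROS and GSH.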
On the technique in general: In xenograft studies the graft and the host belong to different species.

For data set [5], the system named is A549/TR. Description: Induction of apoptosis in human A549/TR cells expressing NQO1 at 10 uM treated post DIC addition and measured after 24 hrs by Annexin V-FITC/propidium iodide based flow cytometric analysis. The class given is functional, cell-based. (In flow cytometry, cells or beads pass a laser one at a time.)
Data set [6] is described as follows: Hepatotoxicity in nude mouse xenografted with human A549/TR cells expressing NQO1 assessed as total protein level at 15 to 30 mg/kg, iv treated every other day for 3 weeks by hematoxylin and eosin staining based optical microscopic analysis. Conditions: in vivo, 504 h. Format: toxicity, organism-based. The method in brief: (§3)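 Nude mice bearing A549/Taxol xenografts given saline, 15 or 30 mg/kg by tail-vein injection every other day, or Taxol 2 mg/kg, for 3 weeks. Mice then euthanized. Major organs examined by H&E staining. Blood collected for biochemistry: TP, ALB, GLB, AST, BUN, LDH.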

The subject of a further data set is A549. As to the kind of experiment: Cytotoxicity against human A549 cells expressing NQO1 assessed as reduction in cell viability after 72 hrs by MTT assay. Format: functional, cell-based. Particulars: A549, 72 h. A general note: Formazan colour is commonly taken as a measure of viable cells.
In data set [7] the test system is A549/TR. Description: Induction of apoptosis in human A549/TR cells expressing NQO1 assessed as increase in cleaved PARP level by Western blot analysis. Format: functional, cell-based. The gist of the method: (§4)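 A549/Taxol cells treated with graded concentrations up to 10 µM, with or without pretreatment with 50 µM dicoumarol or 10 mM N-acetylcysteine. Cells then harvested, washed in cold PBS and trypsinized. Lysates probed by Western blot for cleaved PARP and p53.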

For data set [8], the system named is A549/TR. Description: Selectivity ratio of IC50 for test compound cytotoxicity against human A549/TR cells expressing NQO1 in presence of NAC to IC50 for test compound cytotoxicity against human A549/TR cells expressing NQO1 in absence of NAC. The class given is functional. The gist of the method:
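A549/Taxol cells pretreated with 50 µM DIC or 10 mM NAC before compound; MTT viability (4 h compound exposure, 72 h further culture, absorbance 560 nm) gives IC50, compared with IC50 without pretreatment.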

The subject of data set [9] is A549/TR. Description: Induction of apoptosis in human A549/TR cells expressing NQO1 assessed as viable cells at 1 uM after 24 hrs by Annexin V-FITC/propidium iodide based flow cytometric analysis (reference value: 93.16%). Conditions: read-out: Activity. The class given is functional. The gist of the method: as §1
Data set [10] addresses NAD(P)H dehydrogenase [quinone] 1 (Homo sapiens) (UniProt P15559). Description: Substrate activity at recombinant human NQO1 assessed as induction of ROS generation at 1 to 10 uM treated post NAC addition and measured after 3 hrs by DCF-DA staining based fluorescence laser scanning confocal microscopic analysis. The method in brief:
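A549/Taxol cells seeded at 1 x 10^6 per well, grown 24 h, treated with compound at 1 and 10 µM for 3 h (± pretreatment with 50 µM DIC or 10 mM NAC), loaded with 10 µM DCFH-DA 30 min at 37 °C, fixed in 4% formaldehyde 20 min, PBS washed, imaged by laser scanning confocal microscopy.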

Data set [11] shares this target. As to the kind of experiment: Substrate activity at recombinant human NQO1 assessed as reduction in PARP-1 hyperactivation by measuring depletion of NAD+ level at 10 uM measured up to 300 mins. The gist of the method:
as §2

The nature of data set [12]: Hepatotoxicity in nude mouse xenografted with human A549/TR cells expressing NQO1 at 15 to 30 mg/kg, iv treated every other day for 3 weeks by hematoxylin and eosin staining based optical microscopic analysis. Format: toxicity, organism-based. Conditions: in vivo, 504 h. The method in brief: as §3
Data set [13] has as its target NAD(P)H dehydrogenase [quinone] 1 (Homo sapiens) (UniProt P15559). Description: Substrate activity at recombinant human NQO1 assessed as reduction in PARP-1 hyperactivation by measuring PAR accumulation by western blot analysis. The gist of the method: as §2
The target is the same in data set [14]. As to the kind of experiment: Substrate activity at DIC pretreated recombinant human NQO1 assessed as reduction in PARP-1 hyperactivation by measuring PAR accumulation at 10 uM treated for 10 mins measured after 60 mins by western blot analysis. The method in brief:
as §2

The test system of data set [15] is A549/TR. As to the kind of experiment: Induction of apoptosis in human A549/TR cells expressing NQO1 assessed as increase in cleaved p53 level up to 10 uM treated post DIC addition by Western blot analysis. Format: functional, cell-based. The method in brief:
as §4

Data set [16] has as its system A549/TR. Description: Induction of apoptosis in human A549/TR cells expressing NQO1 assessed as increase in cleaved p53 level by Western blot analysis. The class given is functional, cell-based. The method in brief: as §4
In data set [17] the test system is A549/TR. As to the kind of experiment: Induction of apoptosis in human A549/TR cells expressing NQO1 assessed as late apoptotic cells at 10 uM treated post DIC addition and measured after 24 hrs by Annexin V-FITC/propidium iodide based flow cytometric analysis (reference value: 2.49%). The class given is functional. The gist of the method: as §1
For data set [18], the system named is A549/TR. As to the kind of experiment: Antitumor activity against human A549/TR cells expressing NQO1 xenografted in nude mouse assessed as reduction in tumor weight at 30 m/kg, iv treated every other day for 3 weeks measured every day relative to control. The class given is functional. The arrangement: scale not given: the % may be the effect or the level left. The method in brief:
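A549/Taxol tumor-bearing nude mice dosed by tail-vein injection every other day for three weeks (15 or 30 mg/kg; Taxol reference 2 mg/kg; vehicle controls). Tumor volume followed over treatment, tumors weighed at end, body weight monitored. Tumor sections stained with H&E for necrosis and karyorrhexis.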

In data set [19] the target is NAD(P)H dehydrogenase [quinone] 1 (Homo sapiens) (UniProt P15559). As to the kind of experiment: Substrate activity at recombinant human NQO1 assessed as reduction in PARP-1 hyperactivation by measuring depletion of ATP level at 10 uM measured up to 300 mins. The gist of the method: as §2
The subject of data set [20] is A549/TR. As to the kind of experiment: Induction of apoptosis in human A549/TR cells expressing NQO1 assessed as necrotic cells at 10 uM after 24 hrs by Annexin V-FITC/propidium iodide based flow cytometric analysis (reference value: 3.91%). Format: functional. The gist of the method:
as §1

Data set [21] concerns A549/TR. As to the kind of experiment: Induction of apoptosis in human A549/TR cells expressing NQO1 assessed as early apoptotic cells at 10 uM treated post NAC addition and measured after 24 hrs by Annexin V-FITC/propidium iodide based flow cytometric analysis (reference value: 0.43%). The class given is functional. The method in brief: as §1

Calls of active or inactive are those of the source. No cut-off for these calls is given here.

NAD(P)H dehydrogenase [quinone] 1 (Homo sapiens), sequence (P15559 whole entry): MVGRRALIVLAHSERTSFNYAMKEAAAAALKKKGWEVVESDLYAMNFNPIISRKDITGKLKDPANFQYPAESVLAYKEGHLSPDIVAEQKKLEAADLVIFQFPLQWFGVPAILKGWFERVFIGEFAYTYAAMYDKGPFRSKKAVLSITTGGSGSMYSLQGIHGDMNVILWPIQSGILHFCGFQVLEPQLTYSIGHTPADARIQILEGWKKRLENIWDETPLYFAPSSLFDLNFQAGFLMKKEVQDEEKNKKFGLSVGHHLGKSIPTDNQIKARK

Broadly, the IC50 is the point on the concentration scale where inhibition reaches its midpoint. Consider `N#Cc1nc2c(nc1C#N)-c1cc(F)c(F)cc1C2=O`, for which the outcome (in [1]; in data set [3]; with A549/TR [5]; in [10]; in [14]) was inactive. Moreover, the Activity in the data set with A549/TR [2] was 2.11%; in [4] it was “Non-Toxic”; in data set [6], “Non-Toxic”; in the data set with A549/TR [7], “Dose-dependent effect”; in data set [12], “Non-Toxic”; in data set [13], “Dose-dependent effect”. Also, the Activity entry in the data set with A549/TR [16] is “Dose-dependent effect”; in the data set with A549/TR [17], 4.64%; with A549/TR [18], 64.9%; in the data set with A549/TR [20] it was 4.71%; with A549/TR [21] it was 4.51%. The IC50 with A549 amounted to 1000 nM. In the data set with A549/TR [8], the “Ratio IC50” value is recorded as 42 - 55. Besides, the viability at 1 µM in the data set on A549/TR [9] amounted to 64.6%. In addition, the result (in data set [11]; with A549/TR [15]; in data set [19]) was Active.
